{"source": "ChEMBL document CHEMBL3621137", "about": "“Novel 3-Substituted 7-Phenylpyrrolo[3,2-f]quinolin-9(6H)-ones as Single Entities with Multitarget Antiproliferative Activity” (J Med Chem, 2015)", "key": {"MCF7": {"test_system": "MCF7", "assay": "Cytotoxicity against human MCF7 cells after 72 hrs by MTT assay", "assay_type": "functional", "settings": "MCF7, 72 h", "how_it_was_run": "(§1)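 Leukemic lines grown in RPMI-1640, solid-tumor lines in DMEM, both with 10% FBS, 2 mM glutamine and antibiotics, at 37 °C in 5% CO2. Seeded at 8 × 10^3 cells/well and exposed to a concentration range 24 h later. Survival read by MTT. GI50 is the concentration inhibiting proliferation by 50%. Mean ± SEM of at least three independent experiments.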"}, "MV4-11 [1]": {"test_system": "MV4-11", "assay": "Cytotoxicity against human glucocorticoid- sensitive MV4-11 cells assessed as combination index of GI50 at 10:1 ratio of daunorubicin and compound after 48 hrs by MTT assay", "assay_type": "functional", "how_it_was_run": "(§2)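 Cells plated in triplicate and treated 48 h with serial dilutions of the compound combined with cytarabine, daunorubicin or dexamethasone at fixed molar ratios. Viability read by MTT. […] Mean ± SEM of three independent experiments.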"}, "K562": {"test_system": "K562", "assay": "Cytotoxicity against human K562 cells after 72 hrs by MTT assay", "assay_type": "functional", "settings": "K562, 72 h", "how_it_was_run": "as §1"}, "Jurkat [2]": {"test_system": "Jurkat", "assay": "Cytotoxicity against human glucocorticoid-resistant Jurkat cells assessed as combination index of GI75 at 10:1 ratio of daunorubicin and compound after 48 hrs by MTT assay", "assay_type": "functional", "how_it_was_run": "as §2"}, "[3]": {"assay": "Cell cycle arrest in human RS4:11 cells assessed as accumulation at G2/M phase after 24 hrs by flow cytometry analysis", "assay_type": "functional, cell-based", "how_it_was_run": "(§3)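 Exponentially growing cells (5 × 10^5) treated 24 h across a concentration series. Cells then collected, fixed in ice-cold 70% ethanol and stained with propidium iodide. Percentage of cells in G1, S and G2/M read by flow cytometry. Mean ± SEM of three independent experiments.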"}, "[4]": {"molecular_target": "Serine/threonine-protein kinase PLK4 (Homo sapiens) (UniProt O00444)", "sequence (O00444 whole entry)": "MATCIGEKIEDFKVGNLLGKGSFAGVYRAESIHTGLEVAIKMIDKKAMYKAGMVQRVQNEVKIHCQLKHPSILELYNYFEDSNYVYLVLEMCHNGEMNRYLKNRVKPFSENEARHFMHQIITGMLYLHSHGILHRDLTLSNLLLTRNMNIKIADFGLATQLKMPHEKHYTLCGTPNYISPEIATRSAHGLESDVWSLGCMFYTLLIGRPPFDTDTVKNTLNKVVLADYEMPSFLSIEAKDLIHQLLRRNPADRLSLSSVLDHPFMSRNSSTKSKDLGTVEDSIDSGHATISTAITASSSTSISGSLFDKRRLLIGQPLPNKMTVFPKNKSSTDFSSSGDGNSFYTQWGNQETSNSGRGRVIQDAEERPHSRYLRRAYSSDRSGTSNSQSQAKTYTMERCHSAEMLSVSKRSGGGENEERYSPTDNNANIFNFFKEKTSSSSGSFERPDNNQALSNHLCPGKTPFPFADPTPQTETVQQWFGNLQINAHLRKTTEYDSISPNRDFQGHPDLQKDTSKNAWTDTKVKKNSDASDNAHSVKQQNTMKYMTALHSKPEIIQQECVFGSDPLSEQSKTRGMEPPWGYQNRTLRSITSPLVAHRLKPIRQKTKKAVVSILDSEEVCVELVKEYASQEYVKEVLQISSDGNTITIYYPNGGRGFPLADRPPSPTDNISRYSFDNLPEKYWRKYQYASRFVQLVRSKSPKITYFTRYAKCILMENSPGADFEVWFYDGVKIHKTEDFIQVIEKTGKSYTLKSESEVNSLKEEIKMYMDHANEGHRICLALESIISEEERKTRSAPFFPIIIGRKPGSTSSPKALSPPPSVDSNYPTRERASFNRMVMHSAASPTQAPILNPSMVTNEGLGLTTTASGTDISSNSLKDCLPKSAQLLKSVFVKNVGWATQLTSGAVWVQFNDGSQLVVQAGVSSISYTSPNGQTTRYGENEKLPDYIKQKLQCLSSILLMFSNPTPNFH", "assay": "Inhibition of PLK4 (unknown origin) at 1 uM"}, "RS4-11": {"test_system": "RS4-11", "assay": "Induction of apoptosis in human RS4:11 cells using annexin-V/propidium iodide staining after 24 hrs by flow cytometric analysis", "assay_type": "functional, cell-based", "how_it_was_run": "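Cells were exposed to the agent at the indicated concentrations for 24 h, then stained with annexin-V-FITC plus PI and analysed by flow cytometry. Populations were scored as live (annexin−/PI−), early apoptotic (annexin+/PI−), late apoptotic (annexin+/PI+) or necrotic (annexin−/PI+). Mean ± SEM of three independent experiments.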"}, "Jurkat [5]": {"test_system": "Jurkat", "assay": "Cytotoxicity against human glucocorticoid-resistant Jurkat cells assessed as combination index of GI90 at 10:1 ratio of daunorubicin and compound after 48 hrs by MTT assay", "assay_type": "functional", "how_it_was_run": "as §2"}, "MV4-11 [6]": {"test_system": "MV4-11", "assay": "Cytotoxicity against human glucocorticoid- sensitive MV4-11 cells assessed as combination index of GI75 at 10:1 ratio of daunorubicin and compound after 48 hrs by MTT assay", "assay_type": "functional", "how_it_was_run": "as §2"}, "MV4-11 [7]": {"test_system": "MV4-11", "assay": "Cytotoxicity against human glucocorticoid- sensitive MV4-11 cells assessed as combination index of GI50 at 10:1 ratio of dexamethasone and compound after 48 hrs by MTT assay", "assay_type": "functional", "how_it_was_run": "as §2"}, "HeLa [8]": {"test_system": "HeLa", "assay": "Cytotoxicity against human HeLa cells after 72 hrs by MTT assay", "assay_type": "functional", "how_it_was_run": "as §1"}, "HeLa [9]": {"test_system": "HeLa", "assay": "Cell cycle arrest in human HeLa cells assessed as accumulation at G2/M phase after 24 hrs by flow cytometry analysis", "assay_type": "functional, cell-based", "how_it_was_run": "as §3"}, "[10]": {"molecular_target": "Rhodopsin kinase GRK1 (Homo sapiens) (UniProt Q15835)", "sequence (Q15835 whole entry)": "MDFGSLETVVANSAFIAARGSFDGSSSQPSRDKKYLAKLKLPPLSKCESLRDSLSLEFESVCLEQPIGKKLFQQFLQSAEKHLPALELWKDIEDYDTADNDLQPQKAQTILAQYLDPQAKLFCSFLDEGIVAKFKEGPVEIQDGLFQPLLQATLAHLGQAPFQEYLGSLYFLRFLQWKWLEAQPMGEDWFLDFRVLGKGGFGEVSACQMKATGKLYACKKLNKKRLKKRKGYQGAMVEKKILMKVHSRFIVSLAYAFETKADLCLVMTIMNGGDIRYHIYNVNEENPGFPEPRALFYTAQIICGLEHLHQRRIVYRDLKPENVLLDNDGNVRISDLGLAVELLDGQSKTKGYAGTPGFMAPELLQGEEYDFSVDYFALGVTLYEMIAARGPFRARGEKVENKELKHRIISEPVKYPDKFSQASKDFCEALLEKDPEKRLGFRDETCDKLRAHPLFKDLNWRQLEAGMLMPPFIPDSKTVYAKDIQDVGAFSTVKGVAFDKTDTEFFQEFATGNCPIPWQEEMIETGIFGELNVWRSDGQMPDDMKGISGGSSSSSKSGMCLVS", "assay": "Inhibition of GRK1 (unknown origin) at 1 uM"}, "Jurkat [11]": {"test_system": "Jurkat", "assay": "Cytotoxicity against human glucocorticoid-resistant Jurkat cells assessed as combination index of GI75 at 100:1 ratio of Ara-C and compound after 48 hrs by MTT assay", "assay_type": "functional", "how_it_was_run": "as §2"}, "MV4-11 [12]": {"test_system": "MV4-11", "assay": "Cytotoxicity against human glucocorticoid- sensitive MV4-11 cells assessed as combination index of GI90 at 10:1 ratio of daunorubicin and compound after 48 hrs by MTT assay", "assay_type": "functional", "how_it_was_run": "as §2"}, "PBL": {"test_system": "PBL", "assay": "Cytotoxicity against human PBL after 72 hrs by MTT assay", "assay_type": "functional", "how_it_was_run": "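Healthy-donor PBL isolated on a Lymphoprep gradient, rested overnight at 1.0 × 10^6 cells/mL in RPMI-1640 with 10% FBS. Nonadherent cells resuspended at 5 × 10^5 cells/mL, either resting or with 2.5 μg/mL PHA. Treated 72 h and viability read by MTT. GI50 is the concentration reducing growth by 50%. Mean ± SEM of three experiments.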"}, "[13]": {"test_system": "Receptor-type tyrosine-protein kinase FLT3 (Homo sapiens), P36888 [K663Q]", "assay": "Inhibition of FLT3 phosphorylation at K663Q residue (unknown origin) at 1 uM"}}, "data": [{"smiles": "O=C(C1CC1)n1ccc2c3c(=O)cc(-c4ccccc4)[nH]c3ccc21", "values": [{"measurement": "GI50", "setting": "MCF7", "value": 5, "unit": "nM"}, {"measurement": "CI", "setting": "MV4-11 [1]", "value": 0.22}, {"measurement": "GI50", "setting": "K562", "value": 6, "unit": "nM"}, {"measurement": "CI", "setting": "Jurkat [2]", "value": 0.45}, {"measurement": "Activity", "setting": "[3]", "value": "Dose-dependent effect"}, {"measurement": "inhibition", "setting": "[4]", "value": "> 50", "unit": "%"}, {"measurement": "Activity", "setting": "RS4-11", "value": "Dose-dependent effect"}, {"measurement": "CI", "setting": "Jurkat [5]", "value": 1}, {"measurement": "CI", "setting": "MV4-11 [6]", "value": 0.17}, {"measurement": "CI", "setting": "MV4-11 [7]", "value": 0.016}, {"measurement": "GI50", "setting": "HeLa [8]", "value": 1, "unit": "nM"}, {"measurement": "Activity", "setting": "HeLa [9]", "value": "Dose-dependent effect"}, {"measurement": "inhibition", "setting": "[10]", "value": 50, "unit": "%"}, {"measurement": "CI", "setting": "Jurkat [11]", "value": 0.79}, {"measurement": "CI", "setting": "MV4-11 [12]", "value": 0.14}, {"measurement": "GI50", "setting": "PBL", "value": "> 100000", "unit": "nM"}, {"measurement": "inhibition", "setting": "[13]", "value": "> 50", "unit": "%"}]}]}
